Test results as given in ChEMBL document CHEMBL5678814, “Novel Mps1 Kinase Inhibitors with Potent Antitumor Activity” (Mol Cancer Ther, 2016).

Legend:
[1] = target: Serine/threonine-protein kinase BRSK2 (Homo sapiens, UniProt Q8IWQ3); assay: Binding affinity to BRSK2 (unknown origin) assessed as dissociation constant
[2] = target: Mitogen-activated protein kinase 9 (Homo sapiens, UniProt P45984); assay: Binding affinity to JNK2 (unknown origin) assessed as dissociation constant
[3] = target: Mitogen-activated protein kinase 10 (Homo sapiens, UniProt P53779); assay: Binding affinity to JNK3 (unknown origin) assessed as dissociation constant
[4] = target: Serine/threonine-protein kinase mTOR (Homo sapiens, UniProt P42345); assay: Binding affinity to MTOR (unknown origin) assessed as dissociation constant
HT-1376 = assay: Antiproliferative activity against human HT-1376 cells assessed as cell growth inhibition incubated for 96 hrs by MTS assay; assay type: functional, cell-based; conditions: HT-1376, 96 h
RT-112 = assay: Antiproliferative activity against human RT-112 cells assessed as cell growth inhibition incubated for 96 hrs by MTS assay; assay type: functional, cell-based; conditions: RT-112, 96 h
NCI-H661 = assay: Antiproliferative activity against human NCI-H661 cells assessed as cell growth inhibition incubated for 96 hrs by MTS assay; assay type: functional, cell-based; conditions: NCI-H661, 96 h
SK-MES-1 = assay: Antiproliferative activity against human SK-MES-1 cells assessed as cell growth inhibition incubated for 96 hrs by MTS assay; assay type: functional, cell-based; conditions: SK-MES-1, 96 h
DU-145 = assay: Antiproliferative activity against human DU-145 cells assessed as cell growth inhibition incubated for 96 hrs by MTS assay; assay type: functional, cell-based; conditions: DU-145, 96 h
LAPC4 = assay: Antiproliferative activity against human LAPC4 cells assessed as cell growth inhibition incubated for 96 hrs by MTS assay; assay type: functional, cell-based; conditions: LAPC4, 96 h
VCaP = assay: Antiproliferative activity against human VCaP cells assessed as cell growth inhibition incubated for 96 hrs by MTS assay; assay type: functional, cell-based
HT-1080 = assay: Antiproliferative activity against human HT-1080 cells assessed as cell growth inhibition incubated for 96 hrs by MTS assay; assay type: functional, cell-based; conditions: HT-1080, 96 h
SNU-16 = assay: Antiproliferative activity against human SNU-16 cells assessed as cell growth inhibition incubated for 96 hrs by MTS assay; assay type: functional, cell-based; conditions: SNU-16, 96 h
[5] = Half life in male CD1 mouse plasma at 0.5 mg/kg, iv measured after 24 hrs by LC/-MS/MS analysis; assay type: ADME, organism-based
Summary of the method: (§1)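 Male CD1 mice received a single iv bolus of 0.5 mg/kg in 1% DMSO/99% plasma. Plasma was sampled at 2, 5, 15, 30 and 45 min and at 1, 2, 4, 6, 8 and 24 h, precipitated with ice-cold acetonitrile (1:5), and supernatants were run by LC/MS-MS. Parameters were estimated from plasma concentration data, with AUC by the log-linear trapezoidal rule.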

[6] = Volume of distribution at steady state in male CD1 mouse plasma at 0.5 mg/kg, iv measured after 24 hrs by LC/-MS/MS analysis; assay type: ADME, organism-based; conditions: read-out: Vdss; summary of the method: as §1
[7] = Oral bioavailability in male Wistar rat plasma at 0.5 mg/kg measured after 24 hrs by LC/-MS/MS analysis; assay type: ADME, organism-based
[8] = Antitumor activity against human A2780cis cells xenografted female athymic NMRI mouse model assessed as T/C ratio at 2.5 mg/kg, po administered twice daily intermittent for 2 days on/5 days off; assay type: functional; conditions: time 7 day
HeLa = assay: cells; conditions: Homo sapiens, 4 h
[9] = Cmax in female NMRI mouse plasma at 1 mg/kg, po measured after 24 hrs by LC/-MS/MS analysis
OPM-2 = assay: Antiproliferative activity against human OPM-2 cells assessed as cell growth inhibition incubated for 96 hrs by crystal violet staining; conditions: OPM-2, 96 h
OV-90 = assay: Antiproliferative activity against human OV-90 cells assessed as cell growth inhibition incubated for 96 hrs by crystal violet staining; conditions: OV-90, 96 h
NCI-H28 = assay: Antiproliferative activity against human NCI-H28 cells assessed as cell growth inhibition incubated for 96 hrs by crystal violet staining; conditions: NCI-H28, 96 h
SK-OV-3 = assay: Antiproliferative activity against human SK-OV-3 cells assessed as cell growth inhibition incubated for 96 hrs by crystal violet staining; conditions: SK-OV-3, 96 h
COLO-829 = assay: Antiproliferative activity against human COLO-829 cells assessed as cell growth inhibition incubated for 96 hrs by crystal violet staining; conditions: COLO-829, 96 h
[10] = Antiproliferative activity against human A2780cis cells assessed as cell growth inhibition incubated for 96 hrs by crystal violet staining
MSTO-211H = assay: Antiproliferative activity against human MSTO-211H cells assessed as cell growth inhibition incubated for 96 hrs by crystal violet staining
NCI-H2052 = assay: Antiproliferative activity against human NCI-H2052 cells assessed as cell growth inhibition incubated for 96 hrs by crystal violet staining; conditions: NCI-H2052, 96 h
NCI-H2452 = assay: Antiproliferative activity against human NCI-H2452 cells assessed as cell growth inhibition incubated for 96 hrs by crystal violet staining; conditions: NCI-H2452, 96 h
NCI-H1650 = assay: Antiproliferative activity against human NCI-H1650 cells assessed as cell growth inhibition incubated for 96 hrs by crystal violet staining; conditions: NCI-H1650, 96 h
NCI-H2030 = assay: Antiproliferative activity against human NCI-H2030 cells assessed as cell growth inhibition incubated for 96 hrs by crystal violet staining; conditions: NCI-H2030, 96 h
NCI-H2228 = assay: Antiproliferative activity against human NCI-H2228 cells assessed as cell growth inhibition incubated for 96 hrs by crystal violet staining; conditions: NCI-H2228, 96 h
RPMI-7951 = assay: Antiproliferative activity against human RPMI-7951 cells assessed as cell growth inhibition incubated for 96 hrs by crystal violet staining; conditions: RPMI-7951, 96 h
SK-MEL-28 = assay: Antiproliferative activity against human SK-MEL-28 cells assessed as cell growth inhibition incubated for 96 hrs by crystal violet staining; conditions: SK-MEL-28, 96 h
COLO 320DM = assay: Antiproliferative activity against human COLO 320DM cells assessed as cell growth inhibition incubated for 96 hrs by crystal violet staining
RKO = assay: Antiproliferative activity against human TP53 wildtype RKO cells assessed as cell growth inhibition incubated for 96 hrs by crystal violet staining

Sequence of Serine/threonine-protein kinase BRSK2 (Q8IWQ3 whole entry): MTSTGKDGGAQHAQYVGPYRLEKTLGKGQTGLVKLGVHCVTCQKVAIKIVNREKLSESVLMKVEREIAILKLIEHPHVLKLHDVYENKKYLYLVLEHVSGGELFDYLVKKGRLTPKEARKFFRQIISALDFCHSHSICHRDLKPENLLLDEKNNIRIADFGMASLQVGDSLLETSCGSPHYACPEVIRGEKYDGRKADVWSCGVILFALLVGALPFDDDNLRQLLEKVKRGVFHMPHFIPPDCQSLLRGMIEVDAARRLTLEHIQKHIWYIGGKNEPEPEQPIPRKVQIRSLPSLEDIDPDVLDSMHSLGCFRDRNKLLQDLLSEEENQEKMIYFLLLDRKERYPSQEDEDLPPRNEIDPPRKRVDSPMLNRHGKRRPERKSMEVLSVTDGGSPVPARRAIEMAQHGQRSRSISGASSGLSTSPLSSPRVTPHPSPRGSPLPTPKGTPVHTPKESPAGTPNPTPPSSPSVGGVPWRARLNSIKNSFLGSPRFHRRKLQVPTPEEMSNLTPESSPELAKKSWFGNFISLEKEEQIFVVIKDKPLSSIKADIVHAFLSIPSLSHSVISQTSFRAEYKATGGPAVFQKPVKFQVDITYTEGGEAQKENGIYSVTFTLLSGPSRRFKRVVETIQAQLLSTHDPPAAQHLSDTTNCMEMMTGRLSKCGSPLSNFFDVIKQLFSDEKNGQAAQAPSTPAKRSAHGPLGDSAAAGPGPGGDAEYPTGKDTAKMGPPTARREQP
Sequence of Mitogen-activated protein kinase 10 (P53779 whole entry): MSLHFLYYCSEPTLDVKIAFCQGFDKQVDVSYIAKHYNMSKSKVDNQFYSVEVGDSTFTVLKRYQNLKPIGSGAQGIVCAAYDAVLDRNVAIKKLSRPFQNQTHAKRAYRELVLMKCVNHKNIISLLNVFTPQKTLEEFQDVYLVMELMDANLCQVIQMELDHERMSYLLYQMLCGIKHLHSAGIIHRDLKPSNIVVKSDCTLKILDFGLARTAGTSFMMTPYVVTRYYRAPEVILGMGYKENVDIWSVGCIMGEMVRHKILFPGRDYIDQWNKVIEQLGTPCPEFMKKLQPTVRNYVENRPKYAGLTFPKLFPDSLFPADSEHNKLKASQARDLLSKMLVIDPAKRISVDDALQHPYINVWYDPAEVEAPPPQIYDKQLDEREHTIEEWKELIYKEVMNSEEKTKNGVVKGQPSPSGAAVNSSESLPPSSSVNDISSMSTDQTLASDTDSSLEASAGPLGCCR
Sequence of Mitogen-activated protein kinase 9 (P45984 whole entry): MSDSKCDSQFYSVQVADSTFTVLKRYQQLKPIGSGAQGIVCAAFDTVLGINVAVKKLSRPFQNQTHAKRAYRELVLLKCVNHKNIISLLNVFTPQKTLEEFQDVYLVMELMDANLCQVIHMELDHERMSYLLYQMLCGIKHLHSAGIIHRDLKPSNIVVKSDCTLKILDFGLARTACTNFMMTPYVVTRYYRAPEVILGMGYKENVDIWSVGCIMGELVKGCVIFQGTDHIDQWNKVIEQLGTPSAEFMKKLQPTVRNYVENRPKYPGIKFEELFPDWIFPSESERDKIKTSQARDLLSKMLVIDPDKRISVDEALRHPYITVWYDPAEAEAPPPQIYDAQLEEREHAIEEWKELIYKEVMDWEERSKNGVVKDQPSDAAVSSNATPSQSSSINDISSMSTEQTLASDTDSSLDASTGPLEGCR

With `COc1cc(S(C)(=O)=O)ccc1Nc1nc2ccc(-c3ccc(NC(=O)[C@H](C)c4ccc(F)cc4)cc3)cn2n1` [BAY-1161909] the Kd [1] was 40000 nM, the Kd [2] was 160 nM and the Kd [3] was 96 nM. The Kd [4] was 40000 nM, the IC50 (HT-1376) was 3000 nM and the IC50 (RT-112) was 83 nM. For the same molecule, the IC50 (NCI-H661) was 260 nM, the IC50 (SK-MES-1) was 210 nM and the IC50 (DU-145) was 160 nM. The IC50 (LAPC4) was 130 nM, the IC50 (VCaP) was greater than 3000 nM and the IC50 (HT-1080) was 450 nM. For the same molecule, the IC50 (SNU-16) was 88 nM, the half-life [5] was 4.9 h and the Vd [6] was 3.4 L/kg. For the same molecule, the bioavailability [7] was 49%, the T/C [8] was 0.43 and the IC50 (HeLa) was 56 nM. For the same molecule, the Cmax [9] was 120 ng/mL, the IC50 (OPM-2) was 130 nM and the IC50 (OV-90) was 150 nM. It also gave an IC50 (NCI-H28) of 110 nM, an IC50 (SK-OV-3) of 3700 nM and an IC50 (COLO-829) of 300 nM. It also gave an IC50 [10] of 60 nM, an IC50 (MSTO-211H) of 70 nM and an IC50 (NCI-H2052) of 96 nM. It also gave an IC50 (NCI-H2452) of 120 nM, an IC50 (NCI-H1650) of 130 nM and an IC50 (NCI-H2030) of 700 nM. It also gave an IC50 (NCI-H2228) greater than 3000 nM, an IC50 (RPMI-7951) of 280 nM and an IC50 (SK-MEL-28) of 670 nM. It also gave an IC50 (COLO 320DM) of 110 nM and an IC50 (RKO) of 39 nM.
